# Laboratory results reported in ChEMBL document CHEMBL1806369, “Carbonic anhydrase I and II activation with mono- and dihalogenated histamine derivatives” (Bioorg Med Chem Lett, 2011).
# Key:
# [1] = target: Carbonic anhydrase 1 (Homo sapiens) (UniProt P00915); assay: Activation of human cytosolic carbonic anhydrase 1 preincubated for 15 mins by stopped-flow CO2 hydration assay
# Method in brief: (§1)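 Initial velocity taken from at least six traces of the first 5–10% of reaction per activator, with uncatalyzed rates measured identically and subtracted. Activator stocks 10 mM in distilled-deionized water, diluted with water down to 0.1 nM. Enzyme and activator preincubated 15 min at room temperature before assay.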
# [2] = target: Carbonic anhydrase 2 (Homo sapiens) (UniProt P00918); assay: Activation of human cytosolic carbonic anhydrase 2 preincubated for 15 mins by stopped-flow CO2 hydration assay; method in brief: as §1
# Chain of Carbonic anhydrase 1 (Homo sapiens) (P00915 2-261 limits assumed): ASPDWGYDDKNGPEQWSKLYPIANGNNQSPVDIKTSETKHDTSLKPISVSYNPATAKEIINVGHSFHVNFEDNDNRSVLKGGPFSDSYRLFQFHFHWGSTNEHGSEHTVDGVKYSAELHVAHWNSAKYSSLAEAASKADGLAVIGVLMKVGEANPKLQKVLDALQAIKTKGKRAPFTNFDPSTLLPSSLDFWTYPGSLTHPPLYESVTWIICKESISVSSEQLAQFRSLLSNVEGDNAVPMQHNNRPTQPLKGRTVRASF
Structure (SMILES),KA [1],KA [2]
CC(C)(C)OC(=O)NCCc1nc[nH]c1Cl,16.5 µM,24.8 µM
CC(C)(C)OC(=O)NCCc1nc(Br)[nH]c1Br,7.1 µM,44.5 µM
CC(C)(C)OC(=O)NCCc1nc[nH]c1Br,13.3 µM,28.5 µM
NCCc1nc[nH]c1Cl,0.018 µM,0.032 µM
NCCc1nc(I)[nH]c1I,0.0009 µM,0.065 µM
CC(C)(C)OC(=O)NCCc1nc[nH]c1I,12.1 µM,36.7 µM
NCCc1nc(Br)[nH]c1Br,0.015 µM,0.096 µM
CC(C)(C)OC(=O)NCCc1nc(Cl)[nH]c1Cl,5.4 µM,50.2 µM
NCCc1nc[nH]c1I,0.0007 µM,0.001 µM
NCCc1nc(Cl)[nH]c1Cl,0.021 µM,0.115 µM
CC(C)(C)OC(=O)NCCc1nc(I)[nH]c1I,29.3 µM,13.6 µM
NCCc1nc[nH]c1Br,0.012 µM,0.008 µM
